Reference: ChEMBL document CHEMBL1145129, “Design, synthesis, and anticancer properties of 4,4'-dihydroxybenzophenone-2,4-dinitrophenylhydrazone and analogues” (J Med Chem, 2003)
In brackets after ≈: the same amount, converted by molar mass.

Columns and labels:
Colon carcinoma cell = experiment: In vitro cytotoxicity was tested in human colon tumor cells; type: functional, cell-based
Summary of the method: (§1)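 Fresh surgical human tumor specimens minced to ≤0.1 mm fragments in RPMI-1640 with 10% FBS, streptomycin and penicillin (10⁶–10⁸ cells/mL), explanted into slide flasks. Exposed 24 h at 37 °C, 5% CO₂, to test agent 0.1–20 μg/mL (≥5 doses over 3 logs), in duplicate. Washed, recultured 7–14 days, fixed, HPF cell counts vs control; IC50 (SD) from percent growth.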

Melanoma tumor cell line [1] = experiment: In vitro cytotoxicity against Human melanoma tumor cells.; type: functional, cell-based; summary of the method: as §1
Homo sapiens [2] = species: Homo sapiens; experiment: In vitro cytotoxicity against Human lung tumor cells.; type: functional; summary of the method: as §1
Homo sapiens [3] = species: Homo sapiens; experiment: In vitro cytotoxicity in Human ovary tumor cells; type: functional; conditions: Female gonad; summary of the method: as §1
[4] = In vitro cytotoxicity in Human breast tumor cells; type: functional, cell-based; summary of the method: as §1
[5] = test system: breast cancer cells (Homo sapiens); experiment: In vitro cytotoxicity in Human breast tumor cells
Melanoma tumor cell line [6] = experiment: In vitro cytotoxicity against Human melanoma tumor cells; Not available.; type: functional, cell-based; summary of the method: as §1
Homo sapiens [7] = species: Homo sapiens; experiment: In vitro cytotoxicity against Human lung tumor cells; Not available.; type: functional; summary of the method: as §1

| Structure (SMILES) | IC50 (Colon carcinoma cell) | IC50 (Melanoma tumor cell line [1]) | IC50 (Homo sapiens [2]) | IC50 (Homo sapiens [3]) | IC50 [4] | IC50 [5] | IC50 (Melanoma tumor cell line [6]) | IC50 (Homo sapiens [7]) |
| --- | --- | --- | --- | --- | --- | --- | --- | --- |
| CC(=O)c1ccc2c(c1)/C(=N\Nc1ccc([N+](=O)[O-])cc1[N+](=O)[O-])c1ccc(C(C)=O)cc1-2 | 0.7 µg/mL (≈ 1.58 µM) | 0.5 µg/mL (≈ 1.13 µM) | > 5 µg/mL | 0.9 µg/mL (≈ 2.03 µM) | > 5 µg/mL |  |  |  |
| O=[N+]([O-])c1ccc(/N=N/c2c3ccccc3c(O)c3c(O)c(O)ccc23)c([N+](=O)[O-])c1 | 0.25 µg/mL (≈ 0.595 µM) | > 5 µg/mL | > 10 µg/mL | > 10 µg/mL | 0.007 µg/mL (≈ 0.0167 µM) |  |  |  |
| O=[N+]([O-])c1ccc(N/N=C(\c2ccccc2)c2ccc(O)cc2O)c([N+](=O)[O-])c1 |  |  |  |  |  | 0.5 µg/mL (≈ 1.27 µM) | Not Active | Not Active |
| O=[N+]([O-])c1ccc(/N=N/c2c3ccccc3c3c4c(cccc24)NN3)c([N+](=O)[O-])c1 | > 5 µg/mL |  |  | > 5 µg/mL | > 5 µg/mL |  | Not Active | Not Active |
| CC(=O)Oc1cccc2c(/N=N/c3ccc([N+](=O)[O-])cc3[N+](=O)[O-])c3cccc(O)c3c(O)c12 | 0.03 µg/mL (≈ 0.0649 µM) | 0.097 µg/mL (≈ 0.21 µM) |  | 0.4 µg/mL (≈ 0.865 µM) | 0.05 µg/mL (≈ 0.108 µM) |  |  | Not Active |
| CCN(CC)c1ccc(C(=NNc2ccc([N+](=O)[O-])cc2[N+](=O)[O-])c2ccc(N(CC)CC)cc2)cc1 | > 10 µg/mL | 5 µg/mL (≈ 9.91 µM) |  |  | > 7 µg/mL |  |  | Not Active |
| O=[N+]([O-])c1ccc(N(Cc2ccccc2)N=c2c3ccccc3oc3ccccc23)c([N+](=O)[O-])c1 |  | > 10 µg/mL |  | > 10 µg/mL | > 10 µg/mL |  |  | Not Active |
| Cc1ccc(NN=C(c2ccc(O)cc2)c2ccc(O)cc2)c(C)c1 |  |  |  |  |  | 10 µg/mL (≈ 30.1 µM) | Not Active | Not Active |
| CC(=O)Oc1ccc(C(=NNc2ccc([N+](=O)[O-])cc2[N+](=O)[O-])c2ccc(OC(C)=O)cc2)cc1 | > 10 µg/mL | > 10 µg/mL | > 10 µg/mL | > 10 µg/mL |  |  |  |  |
| O=[N+]([O-])c1ccc(N/N=C(\c2ccccc2)c2ccc(O)cc2)c([N+](=O)[O-])c1 | 0.5 µg/mL (≈ 1.32 µM) | > 10 µg/mL |  | 0.3 µg/mL (≈ 0.793 µM) |  | 5 µg/mL (≈ 13.2 µM) |  | Not Active |
| O=[N+]([O-])c1ccc(NN=c2c3ccccc3[s+]([O-])c3ccccc23)c([N+](=O)[O-])c1 (configuration not stated) | > 10 µg/mL | > 10 µg/mL | > 10 µg/mL | > 10 µg/mL | > 10 µg/mL |  |  |  |
| Nc1ccc2c(NNc3ccc([N+](=O)[O-])cc3[N+](=O)[O-])c3cc(N)ccc3c(/N=N/c3ccc([N+](=O)[O-])cc3[N+](=O)[O-])c2c1 | > 5 µg/mL |  |  | > 5 µg/mL | > 5 µg/mL |  | Not Active | Not Active |
| Oc1ccc(C(=NNc2ccccc2)c2ccc(O)cc2)cc1 | > 5 µg/mL | 7 µg/mL (≈ 23 µM) | > 10 µg/mL | 6.2 µg/mL (≈ 20.4 µM) |  | > 5 µg/mL |  |  |
| O=[N+]([O-])c1ccc(N/N=C(\c2ccc(O)cc2)c2ccc(Cl)cc2)c([N+](=O)[O-])c1 | > 10 µg/mL |  |  |  |  | 8.7 µg/mL (≈ 21.1 µM) | Not Active | Not Active |
| O=[N+]([O-])c1ccc(NN=c2c3ccccc3oc3ccccc23)c([N+](=O)[O-])c1 | 0.05 µg/mL (≈ 0.133 µM) | > 10 µg/mL | > 10 µg/mL | 0.05 µg/mL (≈ 0.133 µM) | 0.04 µg/mL (≈ 0.106 µM) |  |  |  |
| O=[N+]([O-])c1ccccc1NN=C(c1ccc(O)cc1)c1ccc(O)cc1 | 4.7 µg/mL (≈ 13.5 µM) |  |  |  |  | 3.9 µg/mL (≈ 11.2 µM) | Not Active | Not Active |

| Structure (SMILES) | IC50 (Colon carcinoma cell) | IC50 (Melanoma tumor cell line [1]) | IC50 (Homo sapiens [2]) | IC50 (Homo sapiens [3]) | IC50 [4] | IC50 [5] | IC50 (Melanoma tumor cell line [6]) | IC50 (Homo sapiens [7]) |
| --- | --- | --- | --- | --- | --- | --- | --- | --- |
| O=[N+]([O-])c1ccc(NN=C(c2ccccc2)c2ccccc2)c([N+](=O)[O-])c1 |  | > 10 µg/mL | > 5 µg/mL | > 10 µg/mL |  | > 5 µg/mL |  |  |
| O=[N+]([O-])c1ccc(NN=C2c3cc(O)ccc3-c3ccc(O)cc32)c([N+](=O)[O-])c1 | 0.06 µg/mL (≈ 0.153 µM) | 4.1 µg/mL (≈ 10.5 µM) | > 10 µg/mL | 0.08 µg/mL (≈ 0.204 µM) | 0.05 µg/mL (≈ 0.127 µM) |  |  |  |
| O=c1c2cccc3c2c(nn1-c1ccccc1[N+](=O)[O-])-c1ccccc1-3 | > 5 µg/mL | 0.4 µg/mL (≈ 1.17 µM) | > 5 µg/mL | > 5 µg/mL | > 5 µg/mL |  |  |  |
| Nc1ccc2c(/N=N/c3ccc([N+](=O)[O-])cc3[N+](=O)[O-])c3ccccc3c(O)c2c1N | 5 µg/mL (≈ 12 µM) |  |  | 6 µg/mL (≈ 14.3 µM) | 5 µg/mL (≈ 12 µM) |  | Not Active | Not Active |
| O=[N+]([O-])c1ccc(N/N=C2\c3ccccc3-c3cccc(O)c32)c([N+](=O)[O-])c1 | > 5 µg/mL |  |  |  | 7.5 µg/mL (≈ 19.9 µM) |  | Not Active | Not Active |
| Nc1ccc(/C(=N/Nc2ccc([N+](=O)[O-])cc2[N+](=O)[O-])c2ccccc2N)cc1 | 8 µg/mL (≈ 20.4 µM) | 6 µg/mL (≈ 15.3 µM) |  | 2 µg/mL (≈ 5.1 µM) | 0.7 µg/mL (≈ 1.78 µM) |  |  | Not Active |
| CC(=O)Oc1cccc2c1-c1nn(-c3ccccc3)c(=O)c3cccc(c13)C2=O |  |  |  | > 10 µg/mL | > 5 µg/mL |  | Not Active | Not Active |
| CN(C)c1ccc(C(=NNc2ccc([N+](=O)[O-])cc2[N+](=O)[O-])c2ccc(N(C)C)cc2)cc1 | 10 µg/mL (≈ 22.3 µM) | 5 µg/mL (≈ 11.1 µM) |  |  | 4.2 µg/mL (≈ 9.36 µM) |  |  | Not Active |
| CC(=O)Nc1ccc(C(=NNc2ccc([N+](=O)[O-])cc2[N+](=O)[O-])c2ccc(NC(C)=O)cc2)cc1 | > 10 µg/mL | > 10 µg/mL |  | > 10 µg/mL | > 10 µg/mL |  |  | Not Active |
| O=[N+]([O-])c1ccc(NN=C(c2ccc(O)cc2O)c2ccc(O)cc2O)c([N+](=O)[O-])c1 | > 5 µg/mL |  | > 5 µg/mL | 0.03 µg/mL (≈ 0.0704 µM) |  | > 10 µg/mL | Not Active |  |
| C=CCOc1cccc2c(/N=N/c3ccc([N+](=O)[O-])cc3[N+](=O)[O-])c3cccc(OC(C)=O)c3c(O)c12 | 0.08 µg/mL (≈ 0.159 µM) |  | 0.07 µg/mL (≈ 0.139 µM) |  | 0.1 µg/mL (≈ 0.199 µM) |  | Not Active |  |
| C/C(=N\Nc1ccc([N+](=O)[O-])cc1)c1ccc(O)cc1 |  |  |  | 6 µg/mL (≈ 22.1 µM) | 5 µg/mL (≈ 18.4 µM) |  | Not Active | Not Active |
| O=[N+]([O-])c1ccc(/N=N/c2c3ccccc3c(O)c3c(O)c4ccccc4cc23)c([N+](=O)[O-])c1 |  |  | 0.1 µg/mL (≈ 0.22 µM) |  | 0.3 µg/mL (≈ 0.66 µM) |  | Not Active |  |
| COc1ccc(C(=NNc2ccc([N+](=O)[O-])cc2[N+](=O)[O-])c2ccc(OC)cc2O)c(O)c1 | 4.5 µg/mL (≈ 9.9 µM) |  |  | > 5 µg/mL |  | 1.5 µg/mL (≈ 3.3 µM) | Not Active | Not Active |
| O=[N+]([O-])c1ccc(/N=N/c2c3cc(O)ccc3c(NNc3ccc([N+](=O)[O-])cc3[N+](=O)[O-])c3cc(O)ccc23)c([N+](=O)[O-])c1 | 3.9 µg/mL (≈ 6.5 µM) |  | 1 µg/mL (≈ 1.67 µM) |  | 2.5 µg/mL (≈ 4.16 µM) |  | Not Active |  |
| O=[N+]([O-])c1ccc(NN=C(c2ccccc2O)c2ccccc2O)c([N+](=O)[O-])c1 | 8 µg/mL (≈ 20.3 µM) | > 5 µg/mL | 6 µg/mL (≈ 15.2 µM) | 5 µg/mL (≈ 12.7 µM) |  | 4.7 µg/mL (≈ 11.9 µM) |  |  |
